Our source for the EC50 and Activity values is ChEMBL document CHEMBL1150332, “Total synthesis of phenanthroindolizidine alkaloids (+/-)-antofine, (+/-)-deoxypergularinine, and their dehydro congeners and evaluation of their cytotoxic activity” (Bioorg Med Chem, 2008).

Values after ≈ are worked out from the molar mass of the structure shown. Active and inactive are the calls of the source. No cut-off for these calls is given here.

Holding throughout (format): functional, cell-based
The test system of one experiment is A549. The experiment in a line: Cytotoxicity against human A549 cells after 72 hrs by sulforhodamine B assay. The note with it: for EC50: A549, 72 h. The essentials:
(§1)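 SRB assay following NCI procedure; 72 h continuous exposure. Cells grown at 37 °C, 5% CO2, humidified, in RPMI-1640 with 25 mM HEPES, 2% (w/v) sodium bicarbonate, 10% (v/v) FBS, 100 µg/mL kanamycin. Compounds from DMSO stocks, final DMSO ≤1% (v/v). EC50 (µg/mL, 50% cell-number reduction) interpolated from dose-response; triplicate tests; doxorubicin positive control.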
On the technique in general: The SRB assay estimates cell density from bound dye.

The next experiment relates to MCF7. In words: Cytotoxicity against human MCF7 cells after 72 hrs by sulforhodamine B assay. The note with it: for EC50: MCF7, 72 h. The essentials: as §1
The subject of the next experiment is KB. The experiment in a line: Cytotoxicity against human KB cells after 72 hrs by sulforhodamine B assay. The essentials:
as §1

Experiment [1] in a line: Cytotoxicity against human KB-VIN cells after 72 hrs by sulforhodamine B assay. As to conditions: KBVIN. In outline: as §1

A word on the EC50: it is the concentration that produces a half-maximal response. As to `COc1ccc2c3c(c4cc(OC)c(OC)cc4c2c1)C(=O)N1CCCC1C3` (stereo not given), the EC50 in the experiment on A549 was determined as 1.15 µg/mL (≈ 3.05 µM); with MCF7, 2.14 µg/mL (≈ 5.67 µM); with KB, 1.39 µg/mL (≈ 3.68 µM); in experiment [1], 1.16 µg/mL (≈ 3.07 µM).

With `COc1ccc2c(c1)c1cc(OC)c(OC)cc1c1cc3[n+](cc21)CCC3.[Cl-]` [DEHYDROANTOFINE CHLORIDE], the EC50 turned out to be 0.73 µg/mL in the experiment on A549, 1.72 µg/mL with MCF7, 0.93 µg/mL in the experiment on KB and 0.33 µg/mL in experiment [1].

Regarding `COc1ccc2c3c(c4cc(OC)c(OC)cc4c2c1)CC1CCCN1C3` (racemic) [(+/-)-ANTOFINE], the EC50 in the experiment on A549 amounted to 0.00016 µg/mL (≈ 0.00044 µM); in the experiment on MCF7, 0.0045 µg/mL (≈ 0.0124 µM); with KB it was 0.00043 µg/mL (≈ 0.00118 µM); in experiment [1], 0.00083 µg/mL (≈ 0.00228 µM).

For the compound `COc1ccc2c(c1)c1cc(OC)c(OC)cc1c1cc[nH]c(=O)c21`, the outcome in the experiment with A549, with MCF7 and in the experiment on KB was inactive. Besides, in experiment [1], a half-maximal response (EC50) required 7.39 µg/mL (≈ 22 µM).

`COc1ccc2c(c1)c1cc(OC)c(OC)cc1c1cc3[n+](cc21)CCC3.[Br-]` [DEHYDROANTOFINE BROMIDE]: the EC50 in the experiment on A549 was determined as 0.49 µg/mL; in the experiment with MCF7, 1.29 µg/mL; with KB, 5.37 µg/mL; in experiment [1], 5.14 µg/mL.

With `COc1ccc2c(c1)c1cc(OC)c(OC)cc1c1c[n+]3c(cc21)CCC3.[Cl-]` [DEOXYPERGULARININE CHLORIDE], the half-maximal effective concentration (EC50) with A549 stood at 1.06 µg/mL; with MCF7, 1.49 µg/mL; with KB it was 0.95 µg/mL; in experiment [1], 5.66 µg/mL.

On to `COc1ccc2c(c1)c1cc(OC)c(OC)cc1c1c[n+]3c(cc21)CCC3.[Br-]` [DEOXYPERGULARININE BROMIDE], for which the EC50 in the experiment with A549 came to 0.32 µg/mL; in the experiment on MCF7, 1.18 µg/mL; in the experiment on KB, 0.29 µg/mL; in experiment [1] it was 8.26 µg/mL.

For `COc1ccc2cc(/C=C/C(=O)O)c3cc(OC)c(OC)cc3c2c1`, the outcome with A549, with MCF7 and in the experiment on KB was inactive. In experiment [1], the EC50 turned out to be 14.7 µg/mL (≈ 43.5 µM).

Consider `COc1ccc2cc(/C=C/C(=O)N=[N+]=[N-])c3cc(OC)c(OC)cc3c2c1`, for which the outcome in the experiment on A549 was inactive. Also, the EC50 came to 8.29 µg/mL (≈ 22.8 µM) in the experiment with MCF7, 13.5 µg/mL (≈ 37.2 µM) in the experiment on KB and 9.36 µg/mL (≈ 25.8 µM) in experiment [1].

Take `COc1ccc2c3c(c4cc(OC)c(OC)cc4c2c1)CN1CCCC1C3` (racemic) [(+/-)-DEOXYTYLOPHORININE]: the EC50 with A549 was determined as 0.011 µg/mL (≈ 0.0303 µM); with MCF7, 0.043 µg/mL (≈ 0.118 µM); in the experiment with KB, 0.023 µg/mL (≈ 0.0633 µM); in experiment [1], 0.016 µg/mL (≈ 0.044 µM).
